Screens: PubChem BioAssay, several laboratories
Most compounds without a hit are left out; they make up all but 2.3% or so of the library.
T cruzi inh: T. cruzi replication inhibition; inhibition, % (no concentration beside the values); actives 1.4% (n = 300,000); T. cruzi beta-gal in NIH3T3, luminescence, 90 h;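 active means mean inhibition across valid replicates above about 55%, limit read from the data; inconclusive means mean below that limit but half or more replicates reach it; inactive means mean below it, under half of replicates reach it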;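 further: signal also drops with host cell toxicity which is not excluded here; higher percent means less beta-gal luminescence so fewer parasites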
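System: NIH/3T3 fibroblasts plus reporter T. cruzi. Medium: DMEM plus 2% FBS. Probe or stimulus: 5000 reporter trypomastigotes per well. Compound: single 50 nL compound addition per well in DMSO. Incubation: co-culture of at least 90 h after 3 h attachment. Detection: GalScreen β-gal luminescence, detergent lysis, 60 min. Evaluation: parasite load inhibition, %.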
KLF5 inh: suppresses KLF5 promoter-driven expression; DLD-1 KLF5 promoter-luciferase reporter, luminescence; inhibition, % at 5 µM; actives 0.23% (n = 290,000);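 active means inhibition above a per-plate limit of that plate's mean compound inhibition plus 3 SD, cut at about 60% in these data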;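 further: higher means less KLF5 promoter-driven luciferase light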
A1 inh: inhibitors of the anti-apoptotic protein A1, read as caspase activation; MEF A1-2A-BIM cells, Caspase-Glo 3/7 luminescence, 3 h; percent of clofoctol response, vehicle zero; caspase activation, % (no concentration beside the values); actives 0.066% (n = 330,000);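 active means over half of replicate activation scores above 10%, or exactly half above 10 with the replicate mean above 10; inconclusive means replicate mean below 10 yet half the replicates above 10; inactive means over half of replicates below 10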
Beta cell apopt: beta cell apoptosis inhibition; INS-1E cytokine-induced death, ATP luminescence, 48 h; percent of positive-control rescue, neutral wells zero; protection from apoptosis, % (concentration not given with the values); actives 0.8% (n = 300,000); AID 435005;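 active means Every replicate reaches about 75%, or at least half do and their mean reaches it too, limit read from the data; inconclusive means At least half of replicates reach the limit but their mean does not; inactive means Under half of replicates reach the limit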;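 further: higher means more ATP so stronger rescue from cytokine killing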
HIF activator: HIF pathway transcriptional activation; U2OS HRE-luciferase reporter, luminescence; normalized: DMSO 0%, desferrioxamine 100%; activation, % at 7.5 µM (by protocol); actives 0.32% (n = 300,000);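 active means mean activation of at least 10% of the iron chelator positive control signal, with at least half of replicates also reaching 10%; inconclusive means mean and replicate majority disagree about reaching 10%; inactive means mean and most replicates under 10%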
Large screens that a line does not name were inactive.

CCOC(=O)N1CCN(c2ccc(S(=O)(=O)N3CCOCC3)cn2)CC1	none (no result: T cruzi inh, KLF5 inh, HIF activator)
N#CC(c1ccc(Cl)cc1)c1ccc2c(C(F)(F)F)cc(C(F)(F)F)nc2n1 (centres undefined)	T cruzi inh inconclusive, Beta cell apopt 124
C(C#CCCCCCCCCC[n+]1ccccc1)#CCCCCCCCCC[n+]1ccccc1	Beta cell apopt 104
O=C(N/N=C/c1ccc([N+](=O)[O-])cc1)c1ccc(COc2ccccc2-c2ccccc2)cc1	T cruzi inh 61
CNC[C@@H](CC1CCCCC1)NC[C@H](CC(C)C)NCCc1cccc(C(F)(F)F)c1	Beta cell apopt 112
CC(C)(C)c1ccc(Cn2nnc3c(=O)[nH]c(C4CCN(C(=O)c5ccco5)CC4)nc32)cc1	none (no result: A1 inh, Beta cell apopt)
COc1cc(CNCCc2ccc(S(N)(=O)=O)cc2)ccc1OCc1ccc(Cl)cc1	T cruzi inh 66
O=C1C(Cl)=C(NC(=O)c2ccccc2)C(=O)C(Cl)=C1NC(=O)c1ccccc1	T cruzi inh 68 (no result: Beta cell apopt)
COc1cc(S(=O)(=O)N2CCN(C(=O)c3ccco3)CC2)ccc1Cl	none
Cc1onc(-c2ccc(Cl)cc2Cl)c1-c1csc(N/N=C/c2ccccc2Cl)n1	T cruzi inh 62 (no result: Beta cell apopt)
Cc1ccc(S(=O)(=O)N2c3ccccc3-c3c(ssc3=S)C2(C)C)cc1	T cruzi inh 55
Cc1ccccc1N1C(=O)c2cc(S(N)(=O)=O)c(Cl)cc2NC1C (centres undefined)	none (no result: T cruzi inh, KLF5 inh, HIF activator)
OCCNc1c2ccccc2nc2ccccc12	T cruzi inh 59, A1 inh inconclusive, HIF activator 24 (no result: Beta cell apopt)
Cc1c(C(=O)N2CCOCC2)c(S(=O)(=O)Nc2ccccc2)c(C)n1C	none
CN(C)CCCN(C(=O)c1ccco1)c1nc2ccc(F)cc2s1	none (no result: HIF activator)
Cc1cc(Cl)cc(C)c1OCCCCn1ccnc1	T cruzi inh inconclusive
Cc1ccc(NC(=O)C2CCN(S(=O)(=O)c3ccc(N4CCCC4=O)cc3)CC2)cc1Cl	Beta cell apopt 122
COc1ccc(C(CNc2nc(-c3cccnc3)nc3ccccc23)N(C)C)cc1 (centres undefined)	none
COc1cccc2cc(CC(=O)c3ccc(C)cc3C)c(=O)oc12	none
COc1ccccc1Nc1nc(NCC2CCCO2)c2ccccc2n1 (centres undefined)	T cruzi inh 64 (no result: Beta cell apopt)
Clc1cccc(-c2nc(-c3ccccn3)no2)c1	none
Cc1ccc(OCC(=O)NC2CCCC2)c(C)c1	none
CC(=O)Nc1nc(-c2cccc3ccccc23)cs1	T cruzi inh 57.1
COc1ccccc1/C=C/C=N/NC(=O)c1cccs1	none
CC1=NN(c2ccccc2)C(=O)/C1=C/N(C)C	none
O=S(=O)(NCC1CCCO1)c1ccc(-c2ccc(S(=O)(=O)NCC3CCCO3)cc2)cc1 (centres undefined)	Beta cell apopt 96.3
COc1ccc(NC(=O)c2[nH]c(C)c(C(C)=O)c2C)cc1S(=O)(=O)Nc1ccc(Br)cc1	T cruzi inh 56
CCCCN(C(=O)C(C)Oc1ccc(Cl)cc1)c1c(N)n(CCCC)c(=O)[nH]c1=O (centres undefined)	none (no result: KLF5 inh)
CC(C)N1CCN(Cc2ccc3c(c2)Cc2ccccc2-3)CC1CCO (centres undefined)	T cruzi inh 58.1
Cc1cccc(CNc2ccc(S(=O)(=O)N3CCCCC3)cc2)c1	Beta cell apopt 101.3 (no result: T cruzi inh, KLF5 inh, HIF activator)
Fc1ccc(-c2nnc3n2CCCCC3)cc1	none
Clc1ccc(-c2cc(-c3nnc4n3CCCCC4)c3ccccc3n2)cc1	Beta cell apopt 100
CCn1c(SCC(=O)Nc2nncs2)nnc1-c1ccco1	HIF activator 33.9
CCCn1cc(NC(=O)c2cc(-c3ccccc3)on2)cn1	HIF activator 10
Nc1cc([N+](=O)[O-])cc2oc(-c3ccccc3)cc12	none
Cc1ccc2c(CC(=O)NC3CCS(=O)(=O)C3)coc2c1C (centres undefined)	none (no result: HIF activator)
CN(CC(=O)NCC(c1ccco1)N1CCCCC1)S(=O)(=O)c1ccc(Cl)cc1 (centres undefined)	none (no result: KLF5 inh)
Nn1c(SCC(=O)NCC2CCCO2)nnc1-c1ccco1 (centres undefined)	none (no result: T cruzi inh, KLF5 inh, HIF activator)
CCOC(=O)[C@H]1[C@H]2COc3ccc(OC)cc3[C@@H]2N2C(=O)c3ccccc3NC(=O)[C@@]12C	none (no result: T cruzi inh, KLF5 inh, HIF activator)
CCOc1ccccc1NCc1cc(=O)oc2cc(C)c(O)cc12	none
CC1(C)CC2CC(C)(CN2S(=O)(=O)c2ccc(C(=O)Nc3ccc(S(=O)(=O)N4CCOCC4)cc3)cc2)C1 (centres undefined)	T cruzi inh 55
COc1ccc(-c2cc3ccccc3oc2=O)cc1NC(=O)c1ccc(Br)o1	none
CCN1C(=S)N[C@@H](c2cccs2)C(C(=O)OC)=C1C	none
O=C(Nc1ccc(-c2csc(Nc3cccc(C(F)(F)F)c3)n2)cc1)c1cc([N+](=O)[O-])cc(C(F)(F)F)c1	Beta cell apopt 110.6 (no result: KLF5 inh)
COc1cc(Nc2c3c(nc4ccccc24)CCC3)cc(OC)c1OC	none
CCN(CC)S(=O)(=O)c1ccc(N2CCN(c3cccc(OC)c3)CC2)c([N+](=O)[O-])c1	T cruzi inh 65
COC(=O)C1=C(C)N(C)C(=O)NC1c1cc(Cl)cc(Cl)c1OC (centres undefined)	none (no result: T cruzi inh, HIF activator)
COc1ccc(COc2cc(-c3cccc(OC)c3)nc3ccc(NC(C)=O)cc23)cc1	T cruzi inh 68
COc1cccc(N2C(C(C)=O)=NN(c3ccccc3)C2c2ccc(N3CCOCC3)cc2)c1 (centres undefined)	T cruzi inh 77
COc1cccc(-c2nc(NCC3CCCO3)c3ccccc3n2)c1O (centres undefined)	none
CC[n+]1ccccc1/C=C/c1ccc(N(C)C)cc1	T cruzi inh 59 (no result: A1 inh, Beta cell apopt)
O=C(C[n+]1ccn(CCCNP2(=O)C=C(c3ccccc3)OC(c3ccccc3)=C2)c1)c1cccs1	HIF activator 101.2
Cc1ccc(NC(=O)CN2CCC(NC(=O)c3ccccc3F)CC2)cc1C	none
COc1cccc(NC(=S)/C(=C(\[O-])c2ccc(OC(F)F)cc2)[n+]2ccccc2)c1	none
CC[n+]1c(C)sc2c3ccsc3ccc21	none
CC(NC(C)c1ccccc1Cl)C(=O)Nc1cccc(S(=O)(=O)N2CCCCC2)c1 (centres undefined)	none (no result: T cruzi inh, KLF5 inh, HIF activator)
CCOC(=O)C1(Cc2ccccc2)CCN(Cc2cnc(N3CCOCC3)s2)CC1	T cruzi inh 58.8
COc1ccc(-c2oc3ccccc3c2C#CC(C)(C)O)cc1	none (no result: T cruzi inh, KLF5 inh, HIF activator)
COc1ccc(Br)cc1/C=N/NC(=O)c1ccc(COc2ccc3c(c2)CCC3)o1	none
COc1ccccc1NC(=O)CN1CCN(CC(=O)Nc2ccc(F)cc2F)CC1	none (no result: A1 inh, Beta cell apopt)
COc1ccc(C(C)=O)cc1COC(=O)CCNS(=O)(=O)c1ccc(C(C)=O)cc1	none
CCC(C)NC(=O)Cc1ccc(-c2ccccc2)cc1 (centres undefined)	T cruzi inh 62
O=C(CCN1CCOCC1)c1ccc(Br)cc1	none
CCN(c1ccccc1)S(=O)(=O)c1ccc(C(=O)Nc2nnc(C3CC3)o2)cc1	T cruzi inh 71.8
COc1cccc(CC2(CO)CCCN(Cc3sc(N4CCCC4)nc3Cl)C2)c1 (centres undefined)	T cruzi inh 55
O=C(O)CNS(=O)(=O)c1ccc(-c2ccccc2)cc1	none (no result: T cruzi inh, A1 inh, Beta cell apopt, HIF activator)
C#CC[N+](C)(C)CCCCCCCCCC	none
O=C(N/N=C/c1cc(Br)cc(Br)c1O)c1cccc(N2CCCC2=O)c1	T cruzi inh 61, HIF activator 9.6
COC(=O)CCC(=O)N(C)CC1CCCN(CCc2cccc(C(F)(F)F)c2)C1 (centres undefined)	none
OCC1(CCCc2ccccc2)CCN(Cc2cnc(N3CCOCC3)s2)CC1	T cruzi inh 58.7
Oc1ccc(Nc2nc(N3CCCC3)c3ccccc3n2)cc1	T cruzi inh 59.1, Beta cell apopt 98.6
